Data as given in the array DNA melting data of Ke et al. (doi:10.1101/2024.01.08.574731).

Tests used:
[1] = folding enthalpy; higher = less favourable; fluorescence melt of hairpins on a sequencing array, two-state fit; details: sodium 0.088 M
How it was run: (§1)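 Melting temperature and folding enthalpy were derived from bootstrapped two-state fits. The fitted temperatures were raised by 9.35 °C to agree with UV melts, and four replicates were combined by inverse variance. The underlying data were Cy3 fluorescence images of library hairpins, with annealed Cy3 and quencher oligos, on a sequenced MiSeq flow cell in 50 mM Na-HEPES pH 8.0, 25 mM NaCl, taken in 2.5 °C steps up to 60 °C, normalised to pre-quench Cy3 and to control constructs.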

[2] = melting temperature; fluorescence melt of hairpins on a sequencing array, two-state fit, raised by 9.35 °C to match UV melts; details: sodium 0.088 M
How it was run: as §1

GCGTCAGGACGC ((((....))))
folding enthalpy [1]: -26 kcal/mol
Tm [2]: 56.5 °C

GCGTCATCACGC ((((....))))
folding enthalpy [1]: -22.5 kcal/mol
Tm [2]: 50.4 °C

GCGTCCACACGC ((((....))))
folding enthalpy [1]: -27.1 kcal/mol
Tm [2]: 52.4 °C

GCGTCCACGAAAGTGCGC (((..(((....))))))
folding enthalpy [1]: -23.3 kcal/mol
Tm [2]: 48.6 °C

GCGTCCGAAAGGAACCGC ((((((....)))..)))
folding enthalpy [1]: -20.3 kcal/mol
Tm [2]: 48.5 °C

GCGTCCGAAAGGAGTCGC ((((((....)))..)))
folding enthalpy [1]: -22.9 kcal/mol
Tm [2]: 49.5 °C

GCGTCCGAAAGGATCCGC ((((((....)))..)))
folding enthalpy [1]: -21.2 kcal/mol
Tm [2]: 44.7 °C

GCGTCCGAACGC ((((....))))
folding enthalpy [1]: -21.8 kcal/mol
Tm [2]: 53.2 °C

GCGTCCGGAAACGGACAC (.(((((....))))).)
folding enthalpy [1]: -11.2 kcal/mol
Tm [2]: 51 °C

GCGTCCGGACGC ((((....))))
folding enthalpy [1]: -40.9 kcal/mol
Tm [2]: 60.3 °C

GCGTCCTCGAAAGAGCGC (((..(((....))))))
folding enthalpy [1]: -24.9 kcal/mol
Tm [2]: 48.4 °C

GCGTCGCCACGC ((((....))))
folding enthalpy [1]: -15.9 kcal/mol
Tm [2]: 53.7 °C

GCGTCGCGAAAGCCACGC ((((.((....)).))))
folding enthalpy [1]: -31.1 kcal/mol
Tm [2]: 64 °C

GCGTCGCGAAAGCCGCGC (((..((....))..)))
folding enthalpy [1]: -29.7 kcal/mol
Tm [2]: 66 °C

GCGTCGCGAAAGCTAAGC ((.(.((....)).).))
folding enthalpy [1]: -20.2 kcal/mol
Tm [2]: 51.4 °C

GCGTCGCTACGC ((((....))))
folding enthalpy [1]: -13.7 kcal/mol
Tm [2]: 55.2 °C

GCGTCGTACGC ((((...))))
folding enthalpy [1]: -18.3 kcal/mol
Tm [2]: 65.6 °C

GCGTCTACGAAAGTACGC (((..(((....))))))
folding enthalpy [1]: -28.4 kcal/mol
Tm [2]: 47.6 °C

GCGTCTCGACGC ((((....))))
folding enthalpy [1]: -26.9 kcal/mol
Tm [2]: 68.6 °C

GCGTCTGACGC ((((...))))
folding enthalpy [1]: -24.1 kcal/mol
Tm [2]: 56.7 °C

GCGTCTTCGAAAGAACGC (((..(((....))))))
folding enthalpy [1]: -26 kcal/mol
Tm [2]: 46.6 °C

GCGTGACCACGC ((((....))))
folding enthalpy [1]: -21.2 kcal/mol
Tm [2]: 61.3 °C

GCGTGAGACGC ((((...))))
folding enthalpy [1]: -18.8 kcal/mol
Tm [2]: 51 °C

GCGTGAGGAAACCCACGC (((((.(....).)))))
folding enthalpy [1]: -42.2 kcal/mol
Tm [2]: 57.7 °C

GCGTGATGACGC ((((....))))
folding enthalpy [1]: -25.1 kcal/mol
Tm [2]: 52.8 °C

GCGTGCGAAAGCACCCGC ((((((....)))..)))
folding enthalpy [1]: -10.1 kcal/mol
Tm [2]: 43.7 °C

GCGTGCGAAAGCATCCGC ((((((....)))..)))
folding enthalpy [1]: -17.3 kcal/mol
Tm [2]: 47.6 °C

GCGTGCGGAAACGCACAC (.(((((....))))).)
folding enthalpy [1]: -8.53 kcal/mol
Tm [2]: 50.3 °C

GCGTGCGGAAACGTACGC ((((.((....)).))))
folding enthalpy [1]: -31.7 kcal/mol
Tm [2]: 66.3 °C

GCGTGCGGAAACGTGCGC (((..((....))..)))
folding enthalpy [1]: -25.6 kcal/mol
Tm [2]: 59.6 °C

GCGTGCGTACGC ((((....))))
folding enthalpy [1]: -13.7 kcal/mol
Tm [2]: 64.8 °C

GCGTGGCGAAAGCAAAGC ((.(.((....)).).))
folding enthalpy [1]: -17.4 kcal/mol
Tm [2]: 52.1 °C

GCGTGGCGAAAGCAATGC ((.(.((....)).).))
folding enthalpy [1]: -19.6 kcal/mol
Tm [2]: 52.8 °C

GCGTGGCGAAAGCACCGC (((..((....))..)))
folding enthalpy [1]: -31.9 kcal/mol
Tm [2]: 62.2 °C

GCGTGGCGAAAGCCCGGC ((..(((....)))..))
folding enthalpy [1]: -14.9 kcal/mol
Tm [2]: 57.8 °C

GCGTGGCGAAAGCGGCGC (((..((....))..)))
folding enthalpy [1]: -40.4 kcal/mol
Tm [2]: 67.7 °C

GCGTGGCGAAAGCTAAGC ((.(.((....)).).))
folding enthalpy [1]: -23.3 kcal/mol
Tm [2]: 58.3 °C

GCGTGGCGACGC ((((....))))
folding enthalpy [1]: -16.4 kcal/mol
Tm [2]: 65.1 °C

GCGTGGGGAAACCTGCGC (((..((....))..)))
folding enthalpy [1]: -37 kcal/mol
Tm [2]: 53.3 °C

GCGTGTAGACGC ((((....))))
folding enthalpy [1]: -21.4 kcal/mol
Tm [2]: 58.5 °C

GCGTGTCCACGC ((((....))))
folding enthalpy [1]: -32.9 kcal/mol
Tm [2]: 61.5 °C

GCGTGTCGACGC ((((....))))
folding enthalpy [1]: -24.6 kcal/mol
Tm [2]: 55.4 °C

GCGTGTGGAAACGCACGC (((((.(....).)))))
folding enthalpy [1]: -34.5 kcal/mol
Tm [2]: 67.3 °C

GCGTGTGGAAACGCATGC ((.((.(....).)).))
folding enthalpy [1]: -23.4 kcal/mol
Tm [2]: 47.4 °C

GCGTTAATACGC ((((....))))
folding enthalpy [1]: -21.1 kcal/mol
Tm [2]: 51.1 °C

GCGTTACACGC ((((...))))
folding enthalpy [1]: -19.8 kcal/mol
Tm [2]: 58.1 °C

GCGTTAGCGAAAGCTCGC (((..(((....))))))
folding enthalpy [1]: -12.5 kcal/mol
Tm [2]: 44.2 °C

GCGTTAGGAAACTAATGC ((.((((....)))).))
folding enthalpy [1]: -43.2 kcal/mol
Tm [2]: 47.5 °C

GCGTTAGGAAACTGACGC ((((.((....)).))))
folding enthalpy [1]: -42.5 kcal/mol
Tm [2]: 53.6 °C

GCGTTATAACGC ((((....))))
folding enthalpy [1]: -30.4 kcal/mol
Tm [2]: 55.5 °C

GCGTTCCGAAAGGATCGC (((.(((....))).)))
folding enthalpy [1]: -35.4 kcal/mol
Tm [2]: 61.6 °C

GCGTTCGAAAGAACCGC ((((((....))).)))
folding enthalpy [1]: -23.8 kcal/mol
Tm [2]: 54.3 °C

GCGTTCGCGAAAGCGCGC (((..(((....))))))
folding enthalpy [1]: -19.3 kcal/mol
Tm [2]: 52.7 °C

GCGTTCGGAAACGAGTGC ((..(((....)))..))
folding enthalpy [1]: -25.7 kcal/mol
Tm [2]: 41.8 °C

GCGTTCGGACGC ((((....))))
folding enthalpy [1]: -25.4 kcal/mol
Tm [2]: 53.5 °C

GCGTTCTAACGC ((((....))))
folding enthalpy [1]: -25.8 kcal/mol
Tm [2]: 58.5 °C

GCGTTGATACGC ((((....))))
folding enthalpy [1]: -23.1 kcal/mol
Tm [2]: 53.1 °C

GCGTTGCGAAAGCATAGC ((..(((....)))..))
folding enthalpy [1]: -26.5 kcal/mol
Tm [2]: 58.4 °C

GCGTTGGGAAACTGACGC ((((..(....)..))))
folding enthalpy [1]: -35.3 kcal/mol
Tm [2]: 49.7 °C

GCGTTGTCACGC ((((....))))
folding enthalpy [1]: -22.4 kcal/mol
Tm [2]: 52.2 °C

GCGTTTCAACGC ((((....))))
folding enthalpy [1]: -27.6 kcal/mol
Tm [2]: 60.2 °C

GCGTTTCACGC ((((...))))
folding enthalpy [1]: -34.8 kcal/mol
Tm [2]: 59.1 °C

GCGTTTCCACGC ((((....))))
folding enthalpy [1]: -22.6 kcal/mol
Tm [2]: 53.5 °C

GCGTTTCGAAAGAACGC (((.(((....))))))
folding enthalpy [1]: -33.8 kcal/mol
Tm [2]: 57.6 °C

GCGTTTGCGAAAGCACGC (((..(((....))))))
folding enthalpy [1]: -22.6 kcal/mol
Tm [2]: 55.2 °C

GCGTTTGGAAACAAGCGC (((.(((....))).)))
folding enthalpy [1]: -45.6 kcal/mol
Tm [2]: 54.6 °C

GCGTTTGGAAACGAACGC (((((.(....).)))))
folding enthalpy [1]: -61.3 kcal/mol
Tm [2]: 55.7 °C

GCGTTTTAACGC ((((....))))
folding enthalpy [1]: -26.5 kcal/mol
Tm [2]: 57.7 °C

GCTAAAGCGAAAGCTAGC (((..(((....))))))
folding enthalpy [1]: -21.4 kcal/mol
Tm [2]: 47.3 °C

GCTAACCCGAAAGGGAGC (((..(((....))))))
folding enthalpy [1]: -15.6 kcal/mol
Tm [2]: 41.1 °C

GCTAACGAAAGTTATAGC ((((((....)))..)))
folding enthalpy [1]: -24.2 kcal/mol
Tm [2]: 36 °C

GCTAACGAAAGTTGTAGC ((((((....)))..)))
folding enthalpy [1]: -20.6 kcal/mol
Tm [2]: 38.3 °C

GCTAACGAAAGTTTGAGC ((((((....)))..)))
folding enthalpy [1]: -15.6 kcal/mol
Tm [2]: 32.6 °C

GCTAACGAAAGTTTTAGC ((((((....)))..)))
folding enthalpy [1]: -17.4 kcal/mol
Tm [2]: 33.6 °C

GCTAACGCGAAAGCGAGC (((..(((....))))))
folding enthalpy [1]: -15.2 kcal/mol
Tm [2]: 45.2 °C

GCTAAGACGAAAGTCAGC (((..(((....))))))
folding enthalpy [1]: -20.4 kcal/mol
Tm [2]: 44.3 °C

GCTAAGCGAAAGCAAAGC (((..((....))..)))
folding enthalpy [1]: -17.5 kcal/mol
Tm [2]: 40.8 °C

GCTAAGCGAAAGCACAGC (((..((....))..)))
folding enthalpy [1]: -21.7 kcal/mol
Tm [2]: 42.7 °C

GCTAAGCGAAAGCAGAGC (((..((....))..)))
folding enthalpy [1]: -23.9 kcal/mol
Tm [2]: 43.4 °C

GCTAAGCGAAAGCATAGC ((((.((....)).))))
folding enthalpy [1]: -27 kcal/mol
Tm [2]: 54.8 °C

GCTAAGCGAAAGCTAAGC (((.(((....))).)))
folding enthalpy [1]: -41.1 kcal/mol
Tm [2]: 51.5 °C

GCTAAGCGAAAGCTATGC ((..(((....)))..))
folding enthalpy [1]: -20.4 kcal/mol
Tm [2]: 43.5 °C

GCTAAGCGAAAGCTCCGC ((..(((....)))..))
folding enthalpy [1]: -10.6 kcal/mol
Tm [2]: 26.9 °C

GCTAAGCGAAAGCTGAGC (((.(((....))).)))
folding enthalpy [1]: -42.3 kcal/mol
Tm [2]: 56.1 °C

GCTAAGTCGAAAGACAGC (((..(((....))))))
folding enthalpy [1]: -20.2 kcal/mol
Tm [2]: 41.2 °C

GCTAATACGAAAGTAAGC (((..(((....))))))
folding enthalpy [1]: -14.1 kcal/mol
Tm [2]: 29.5 °C

GCTAATCCGAAAGGAAGC (((..(((....))))))
folding enthalpy [1]: -16.5 kcal/mol
Tm [2]: 33.1 °C

GCTAATCGAAAGATAAGC (((.(((....))).)))
folding enthalpy [1]: -26.2 kcal/mol
Tm [2]: 42.8 °C

GCTAATCGAAAGATGAGC (((.(((....))).)))
folding enthalpy [1]: -31.4 kcal/mol
Tm [2]: 47.8 °C

GCTACAGGAAACTGTAAC (.(((((....))))).)
folding enthalpy [1]: -12.8 kcal/mol
Tm [2]: 30.3 °C

GCTACAGGAAACTGTAGC (((((((....)))))))
folding enthalpy [1]: -47.9 kcal/mol
Tm [2]: 63.7 °C

GCTACCCCGAAAGGGAGC (((..(((....))))))
folding enthalpy [1]: -22.8 kcal/mol
Tm [2]: 46.9 °C

GCTACCCGAAAGGGAGC (((.(((....))))))
folding enthalpy [1]: -23.1 kcal/mol
Tm [2]: 55.5 °C

GCTACCGAAAGGTACAGC ((((((....)))..)))
folding enthalpy [1]: -13.6 kcal/mol
Tm [2]: 42.5 °C

GCTACCGAAAGGTATAGC ((((((....)))..)))
folding enthalpy [1]: -18.2 kcal/mol
Tm [2]: 44.4 °C
